Measured values as given in ChEMBL document CHEMBL4699426, “A practical synthesis of amino limonin/deoxylimonin derivatives as effective mitigators against inflammation and nociception” (2020).

Experiments:
[1] = system: Mus musculus; assay: Analgesic activity in mouse model of acetic-acid-induced writhing assessed as inhibition of writhing numbers at 70 mg/kg, po pretreated with compound followed by acetic acid challenge and measured after 30 mins relative to control; assay type: functional; details: 0.5 h
Outline: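 Acetic acid writhing in mice. Oral dosing (70 mg/kg test compounds or limonin; 200 mg/kg aspirin); vehicle controls got 0.5% CMC-Na. 30 min later 0.6% acetic acid, 10 ml/kg i.p. Each animal held in its own box and observed for 15 min; writhing and stretching counted; result as percent change from vehicle writhing controls.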

[2] = system: Mus musculus; assay: Antiinflammatory activity in mouse model of xylene-induced ear swelling assessed as inhibition of swelling by measuring weight of the ear at 100 mg/kg, ig pretreated for 90 mins followed by xylene challenge and measured after 30 mins relative to control; assay type: functional; details: po, 2 h, time 120 min
Outline: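 Xylene ear swelling in mice. Test compounds 100 mg/kg i.g., naproxen 150 mg/kg i.g., all suspended in 0.5% CMC-Na; vehicle group got CMC-Na alone. 90 min after dosing, 25 ul xylene applied to both surfaces of right ear; left ear unstimulated. Killed 30 min later; 8 mm punches from both ears weighed; swelling taken against left ear weight.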

[3] = system: Mus musculus; assay: Antiinflammatory activity in ICR mouse model of carrageenan-induced paw edema assessed as paw edema inhibition rate at 50 mg/kg, po pretreated with compound followed by carrageenan challenge and measured after 3 hrs post-treatment by dial thickness gage; assay type: functional
Outline: (§1)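 ICR male mice, 8 per group, randomized, acclimated at least one week, 12 h light/dark, 22 ± 1 °C. Dosed intragastrically at 25, 50 or 100 mg/kg; indomethacin 22 mg/kg i.g. as reference; olive oil as vehicle. 30 min later, 1% fresh carrageenan in saline injected subplantar into right hind paw. Paw thickness read by dial gauge before injection and at 1, 2, 3 and 4 h; percent increase over pre-injection value.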

[4] = system: Mus musculus; assay: Antiinflammatory activity in ICR mouse model of carrageenan-induced paw edema assessed as paw edema inhibition rate at 100 mg/kg, po pretreated with compound followed by carrageenan challenge and measured after 1 hr post-treatment by dial thickness gage; assay type: functional; outline: as §1
[5] = system: Mus musculus; assay: Antiinflammatory activity in ICR mouse model of carrageenan-induced paw edema assessed as paw edema inhibition rate at 50 mg/kg, ig pretreated with compound followed by carrageenan challenge and measured after 4 hrs post-treatment by dial thickness gage; assay type: functional; details: po; outline: as §1
[6] = system: Mus musculus; assay: Antiinflammatory activity in po dosed ICR mouse model of carrageenan-induced paw edema assessed as paw edema inhibition rate pretreated with compound followed by carrageenan challenge and measured after 4 hrs post-treatment by dial thickness gage; assay type: functional, organism-based; details: dose mg/kg 25-100, time 4.0 hrs; outline: as §1
[7] = system: Mus musculus; assay: Antiinflammatory activity in ICR mouse model of carrageenan-induced paw edema assessed as paw edema inhibition rate at 25 mg/kg, po pretreated with compound followed by carrageenan challenge and measured after 2 hrs post-treatment by dial thickness gage; assay type: functional; outline: as §1
[8] = system: Mus musculus; assay: Antiinflammatory activity in ICR mouse model of carrageenan-induced paw edema assessed as paw edema inhibition rate at 25 mg/kg, po pretreated with compound followed by carrageenan challenge and measured after 1 hr post-treatment by dial thickness gage; assay type: functional; outline: as §1
[9] = system: Mus musculus; assay: Antiinflammatory activity in ICR mouse model of carrageenan-induced paw edema assessed as paw edema inhibition rate at 50 mg/kg, po pretreated with compound followed by carrageenan challenge and measured after 2 hrs post-treatment by dial thickness gage; assay type: functional; outline: as §1
[10] = system: Mus musculus; assay: Antiinflammatory activity in ICR mouse model of carrageenan-induced paw edema assessed as paw edema inhibition rate at 25 mg/kg, po pretreated with compound followed by carrageenan challenge and measured after 3 hrs post-treatment by dial thickness gage; assay type: functional; outline: as §1
[11] = system: Mus musculus; assay: Antiinflammatory activity in ICR mouse model of carrageenan-induced paw edema assessed as paw edema inhibition rate at 100 mg/kg, po pretreated with compound followed by carrageenan challenge and measured after 4 hrs post-treatment by dial thickness gage; assay type: functional; outline: as §1
[12] = system: Mus musculus; assay: Antiinflammatory activity in ICR mouse model of carrageenan-induced paw edema assessed as paw edema inhibition rate at 25 mg/kg, po pretreated with compound followed by carrageenan challenge and measured after 4 hrs post-treatment by dial thickness gage; assay type: functional; details: 2 h, dose mg/kg 25-100; outline: as §1
[13] = system: Mus musculus; assay: Antiinflammatory activity in ICR mouse model of carrageenan-induced paw edema assessed as paw edema inhibition rate at 100 mg/kg, po pretreated with compound followed by carrageenan challenge and measured after 3 hrs post-treatment by dial thickness gage; assay type: functional; outline: as §1
[14] = system: Mus musculus; assay: Antiinflammatory activity in ICR mouse model of carrageenan-induced paw edema assessed as paw edema inhibition rate at 50 mg/kg, po pretreated with compound followed by carrageenan challenge and measured after 1 hr post-treatment by dial thickness gage; assay type: functional; outline: as §1
[15] = system: Mus musculus; assay: Antiinflammatory activity in ICR mouse model of carrageenan-induced paw edema assessed as paw edema inhibition rate at 100 mg/kg, po pretreated with compound followed by carrageenan challenge and measured after 2 hrs post-treatment by dial thickness gage; assay type: functional; outline: as §1
[16] = system: Mus musculus; assay: Antiinflammatory activity in ICR mouse model of carrageenan-induced paw edema assessed as paw edema inhibition rate at 22 mg/kg, po pretreated with compound followed by carrageenan challenge and measured after 2 hrs post-treatment by dial thickness gage; assay type: functional; outline: as §1
[17] = system: Mus musculus; assay: Antiinflammatory activity in ICR mouse model of carrageenan-induced paw edema assessed as paw edema inhibition rate at 22 mg/kg, po pretreated with compound followed by carrageenan challenge and measured after 1 hr post-treatment by dial thickness gage; assay type: functional; outline: as §1
[18] = system: Mus musculus; assay: Antiinflammatory activity in ICR mouse model of carrageenan-induced paw edema assessed as paw edema inhibition rate at 22 mg/kg, po pretreated with compound followed by carrageenan challenge and measured after 4 hrs post-treatment by dial thickness gage; assay type: functional; outline: as §1
[19] = system: Mus musculus; assay: Antiinflammatory activity in ICR mouse model of carrageenan-induced paw edema assessed as paw edema inhibition rate at 22 mg/kg, po pretreated with compound followed by carrageenan challenge and measured after 3 hrs post-treatment by dial thickness gage; assay type: functional; outline: as §1
[20] = species on record: Mus musculus; assay: animal or person; details: po, 2 h, read-out: INH

CC1(C)OC(CCNCCc2ccc(F)cc2)C2(CO)[C@H]3CC[C@]4(C)C(=CC(=O)O[C@H]4c4ccoc4)[C@]3(C)C(=O)C[C@@H]12 (stereo not given in full)
inhibition in vivo at 70 mg/kg [1]: 30.1%
inhibition in vivo at 100 mg/kg [2]: 30%

COc1ccc(CNCCC2OC(C)(C)[C@@H]3CC(=O)[C@]4(C)[C@H](CC[C@@]5(C)[C@H](c6ccoc6)OC(=O)[C@H]6O[C@]654)C23CO)cc1 (stereo not given in full)
inhibition in vivo at 50 mg/kg [3]: 17.5%
inhibition in vivo at 100 mg/kg [4]: 54.5%
inhibition in vivo at 50 mg/kg [5]: 15.6%
inhibition [6]: Dose-dependent effect
inhibition in vivo at 25 mg/kg [7]: 24.6%
inhibition in vivo at 70 mg/kg [1]: 81.5%
inhibition in vivo at 25 mg/kg [8]: 43.4%
inhibition in vivo at 50 mg/kg [9]: 33.3%
inhibition in vivo at 25 mg/kg [10]: 9.77%
inhibition in vivo at 100 mg/kg [11]: 32%
inhibition in vivo at 25 mg/kg [12]: 5.75%
inhibition in vivo at 100 mg/kg [13]: 41.4%
inhibition in vivo at 100 mg/kg [2]: 27.3%
inhibition in vivo at 50 mg/kg [14]: 44.6%
inhibition in vivo at 100 mg/kg [15]: 62%

CC1(C)OC2CCN(Cc3ccc(F)cc3)CC23[C@H]2CC[C@]4(C)C(=CC(=O)O[C@H]4c4ccoc4)[C@]2(C)C(=O)C[C@@H]13 (stereo not given in full)
inhibition in vivo at 70 mg/kg [1]: 40.3%
inhibition in vivo at 100 mg/kg [2]: 28%

COc1ccc2c(c1)c(CC(=O)O)c(C)n2C(=O)c1ccc(Cl)cc1 [INDOMETHACIN]
inhibition in vivo at 22 mg/kg [16]: 60%
inhibition in vivo at 22 mg/kg [17]: 47.5%
inhibition in vivo at 22 mg/kg [18]: 64.8%
inhibition in vivo at 22 mg/kg [19]: 64.9%

CC1(C)O[C@H]2CC(=O)OC[C@@]23[C@H]1CC(=O)[C@@]1(C)C2=CC(=O)O[C@@H](c4ccoc4)[C@]2(C)CC[C@@H]13
inhibition in vivo at 70 mg/kg [1]: 22.6%
inhibition in vivo at 100 mg/kg [2]: 11.2%

CC1(C)O[C@H]2CC(=O)OC[C@]23[C@H]2CC[C@@]4(C)[C@H](c5ccoc5)OC(=O)[C@H]5O[C@]54[C@]2(C)C(=O)C[C@@H]13 [LIMONIN]
inhibition in vivo at 50 mg/kg [3]: 26.3%
inhibition in vivo at 70 mg/kg [1]: 44.2%
inhibition in vivo at 50 mg/kg [9]: 22%
inhibition in vivo at 100 mg/kg [2]: 14.4%
inhibition in vivo at 50 mg/kg [14]: 57.3%

COc1ccc(CNCCC2OC(C)(C)[C@@H]3CC(=O)[C@@]4(C)C5=CC(=O)O[C@@H](c6ccoc6)[C@]5(C)CC[C@@H]4C23CO)cc1 (stereo not given in full)
inhibition in vivo at 70 mg/kg [1]: 29.7%
inhibition in vivo at 100 mg/kg [2]: 24.8%

COc1ccc(CCNCCC2OC(C)(C)[C@@H]3CC(=O)[C@@]4(C)C5=CC(=O)O[C@@H](c6ccoc6)[C@]5(C)CC[C@@H]4C23CO)cc1OC (stereo not given in full)
inhibition in vivo at 70 mg/kg [1]: 52.6%
inhibition in vivo at 100 mg/kg [2]: 37.9%

COc1ccc2cc([C@H](C)C(=O)O)ccc2c1 [NAPROXEN]
inhibition in vivo at 150 mg/kg [20]: 25%
